Test system: Mus musculus
Assay: Toxicity in mouse ascites sarcoma 180 cells allografted ddN mouse at 3 mg/kg/day for 5 days administered 24 hrs after tumor inoculation measured 7th day after tumor inoculation
Format: organism-based
Settings: in vivo

For `O=C1C=CC(=O)C1`, which Activity is on record?
Its Activity is “Toxic”.

Test system: Sarcoma-180
Assay: Antitumor activity against mouse ascites Sarcoma 180 cells allografted in ddN mouse assessed as percentage of total packed cell volume ratio at 100 mg/kg/day for 5 days administered 24 hrs after tumor inoculation measured 7th day after tumor inoculation
Format: functional
Settings: not given
In short: (§1)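 Compound given by injection once daily for 5 days, beginning 24 h after S-180 tumor inoculation. Antitumor activity was scored from the total packed cell volume ratio (TPCV %) on day 7 after inoculation.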

`COc1cc(C=C2C(=O)c3ccccc3C2=O)ccc1O` was tested. Which Activity did it give?
Its Activity is 0%.

For `COc1cc(C=C2C(=O)c3ccccc3C2=O)cc(OC)c1OC`, which Activity is on record?
The Activity was 41%.

With `COc1ccc(C=C2C(=O)c3ccccc3C2=O)cc1O` as the compound, how does the Activity read?
Its Activity is 41%.

Which Activity does the source give for `COc1cc(/C=C2\CCC/C(=C\c3cc(OC)c(O)c(OC)c3)C2=O)cc(OC)c1O` here?
Its Activity is 66%.

Which Activity does the source give for `COc1cc(/C=C2\CCC(C)/C(=C\c3cc(OC)c(OC)c(OC)c3)C2=O)cc(OC)c1OC` (stereo not given) here?
The Activity was 66%.

With `COc1cc(/C=C2\CC(C)C/C(=C\c3ccc(O)c(OC)c3)C2=O)ccc1O` (stereo not given) as the compound, how does the Activity read?
Its Activity is 66%.

Which Activity does the source give for `COc1ccc(C=C2C(=O)c3ccccc3C2=O)cc1` here?
Its Activity is 66%.

Which Activity does the source give for `COc1cc(/C=C2\CC/C(=C\c3ccc(O)c(OC)c3)C2=O)ccc1O` here?
Its Activity is 66%.

How did the Activity turn out when `O=C1CC(=O)c2ccccc21` was run?
The Activity was 11%.

`O=C1C(=Cc2ccc(O)cc2)C(=O)c2ccccc21` was tested. Which Activity did it give?
The Activity was 66%.

`COc1cc(C=C2C(=O)c3ccccc3C2=O)cc(OC)c1O` was tested. Which Activity did it give?
Its Activity is 11%.

`COc1ccc(C=C2C(=O)c3ccccc3C2=O)cc1OC` was tested. Which Activity did it give?
The Activity was 41%.

For `COc1cc(C=C2C(=O)c3ccccc3C2=O)ccc1OCc1ccccc1`, which Activity is on record?
The Activity was 66%.

Which Activity does the source give for `COc1cc(C=C2C(=O)c3ccccc3C2=O)cc(OC)c1OCc1ccccc1` here?
Its Activity is 66%.

For `O=C1C(=C/C=C/c2ccccc2)C(=O)c2ccccc21`, which Activity is on record?
The Activity was 66%.

Which Activity does the source give for `COc1cc(/C=C/C=C2C(=O)c3ccccc3C2=O)ccc1O` here?
The Activity was 66%.

How did the Activity turn out when `COc1cc(/C=C2\CC/C(=C\c3ccc(OCc4ccccc4)c(OC)c3)C2=O)ccc1OCc1ccccc1` was run?
Its Activity is 66%.

For `COc1cc(/C=C2\CC/C(=C\c3cc(OC)c(OCc4ccccc4)c(OC)c3)C2=O)cc(OC)c1OCc1ccccc1`, which Activity is on record?
The Activity was 66%.

For `COc1cc(/C=C2\CCC/C(=C\c3ccc(OCc4ccccc4)c(OC)c3)C2=O)ccc1OCc1ccccc1`, which Activity is on record?
Its Activity is 66%.

With `COc1cc(/C=C2\CCC/C(=C\c3cc(OC)c(OCc4ccccc4)c(OC)c3)C2=O)cc(OC)c1OCc1ccccc1` as the compound, how does the Activity read?
Its Activity is 66%.

How did the Activity turn out when `COc1cc(/C=C2\CCC(C)/C(=C\c3ccc(O)c(OC)c3)C2=O)ccc1O` (stereo not given) was run?
Its Activity is 66%.

For `COc1cc(/C=C2\CCC(C)/C(=C\c3ccc(OCc4ccccc4)c(OC)c3)C2=O)ccc1OCc1ccccc1` (stereo not given), which Activity is on record?
The Activity was 66%.

With `COc1cc(/C=C2\CCC(C)/C(=C\c3cc(OC)c(O)c(OC)c3)C2=O)cc(OC)c1O` (stereo not given) as the compound, how does the Activity read?
The Activity was 66%.

`COc1cc(/C=C2\CCC(C)/C(=C\c3cc(OC)c(OCc4ccccc4)c(OC)c3)C2=O)cc(OC)c1OCc1ccccc1` (stereo not given) was tested. Which Activity did it give?
Its Activity is 66%.

With `COc1cc(/C=C2\CC(C)C/C(=C\c3ccc(OCc4ccccc4)c(OC)c3)C2=O)ccc1OCc1ccccc1` (stereo not given) as the compound, how does the Activity read?
The Activity was 66%.

`COc1cc(/C=C2\CC(C)C/C(=C\c3cc(OC)c(O)c(OC)c3)C2=O)cc(OC)c1O` (stereo not given) was tested. Which Activity did it give?
Its Activity is 66%.

Which Activity does the source give for `COc1cc(/C=C2\CC(C)C/C(=C\c3cc(OC)c(OCc4ccccc4)c(OC)c3)C2=O)cc(OC)c1OCc1ccccc1` (stereo not given) here?
Its Activity is 66%.

For `COc1cc(/C=C2\CC/C(=C\c3cc(OC)c(O)c(OC)c3)C2=O)cc(OC)c1O`, which Activity is on record?
Its Activity is 66%.

For `COc1cc(/C=C2\CCC/C(=C\c3ccc(O)c(OC)c3)C2=O)ccc1O` [CYCLOVALONE], which Activity is on record?
The Activity was 66%.

Test system: Sarcoma-180
Assay: Antitumor activity against mouse ascites Sarcoma 180 cells allografted in ddN mouse assessed as percentage of total packed cell volume ratio at 3 mg/kg/day for 5 days administered 24 hrs after tumor inoculation measured 7th day after tumor inoculation
Format: functional
Settings: not given
In short: as §1

How did the Activity turn out when `COc1cc(C=C2C(=O)C=CC2=O)ccc1O` was run?
Its Activity is 0%.

Test system: Sarcoma-180
Assay: Antitumor activity against mouse ascites Sarcoma 180 cells allografted in ddN mouse assessed as percentage of total packed cell volume ratio at 10 mg/kg/day for 5 days administered 24 hrs after tumor inoculation measured 7th day after tumor inoculation
Format: functional
Settings: not given
In short: as §1

For `COc1ccc(C=C2C(=O)C=CC2=O)cc1`, which Activity is on record?
Its Activity is 0%.

With `COc1ccc(C=C2C(=O)C=CC2=O)cc1O` as the compound, how does the Activity read?
Its Activity is 0%.

Which Activity does the source give for `O=C1C=CC(=O)C1=Cc1ccc(O)cc1` here?
Its Activity is 0%.

With `COc1cc(C=C2C(=O)C=CC2=O)cc(OC)c1O` as the compound, how does the Activity read?
The Activity was 0%.

Which Activity does the source give for `COc1ccc(C=C2C(=O)C=CC2=O)cc1OC` here?
The Activity was 0%.

With `COc1cc(C=C2C(=O)C=CC2=O)cc(OC)c1OC` as the compound, how does the Activity read?
The Activity was 0%.

`COc1cc(C=C2C(=O)C=CC2=O)ccc1OCc1ccccc1` was tested. Which Activity did it give?
The Activity was 11%.

For `COc1cc(C=C2C(=O)C=CC2=O)cc(OC)c1OCc1ccccc1`, which Activity is on record?
Its Activity is 11%.

How did the Activity turn out when `O=C1C=CC(=O)C1=C/C=C/c1ccccc1` was run?
The Activity was 0%.

Reference: ChEMBL document CHEMBL3272140, “Structure and antitumor activity relationship of 2-arylidene-4-cyclopentene-1, 3-diones and 2-arylideneindan-1, 3-diones” (J Med Chem, 1976)
